Assay outcomes (PubChem)
eLon inh: inhibitors of E. coli Lon protease | inhibition, % at 7.94 µM | P0A9M0 | purified E. coli Lon protease, fluorescence polarization | 360,000 compounds, 0.42% hits | AID 602123; in the data active = inhibition above about 13%, passing the limit was not always enough
Target sequence (P0A9M0 whole entry, looked up): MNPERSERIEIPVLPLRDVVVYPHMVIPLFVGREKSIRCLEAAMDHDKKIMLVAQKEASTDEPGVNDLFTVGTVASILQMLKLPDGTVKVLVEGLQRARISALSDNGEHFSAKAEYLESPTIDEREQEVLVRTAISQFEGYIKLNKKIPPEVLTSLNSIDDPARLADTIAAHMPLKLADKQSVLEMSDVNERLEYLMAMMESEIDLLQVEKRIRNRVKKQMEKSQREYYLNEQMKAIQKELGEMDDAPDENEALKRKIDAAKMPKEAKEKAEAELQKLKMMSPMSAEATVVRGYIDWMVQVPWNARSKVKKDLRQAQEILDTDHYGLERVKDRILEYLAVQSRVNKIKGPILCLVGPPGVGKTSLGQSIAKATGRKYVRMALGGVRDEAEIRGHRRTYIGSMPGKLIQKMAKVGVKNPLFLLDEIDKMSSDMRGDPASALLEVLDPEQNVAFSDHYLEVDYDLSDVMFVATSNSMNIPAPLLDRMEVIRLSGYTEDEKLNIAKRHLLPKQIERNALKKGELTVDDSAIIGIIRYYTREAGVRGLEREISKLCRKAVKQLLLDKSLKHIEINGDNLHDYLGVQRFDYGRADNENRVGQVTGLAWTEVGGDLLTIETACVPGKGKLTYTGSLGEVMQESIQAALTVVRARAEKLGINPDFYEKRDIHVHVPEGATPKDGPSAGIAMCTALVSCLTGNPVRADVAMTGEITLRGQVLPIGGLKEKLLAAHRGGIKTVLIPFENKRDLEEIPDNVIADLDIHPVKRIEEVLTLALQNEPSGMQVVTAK
PRMT1 FP inh: blocks human protein arginine methyltransferase 1; Q99873; recombinant PRMT1, activity-based probe fluorescence polarization; inhibition, % at 2.79 µM; 370,000 compounds, 1.3% hits; AID 652257;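 active = inhibition above about 21% made by adding two undisclosed values, limit read from the data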
PAD4 inh: blocks human protein arginine deiminase 4; Q9UM07; recombinant PAD4, RCA probe fluorescence polarization; inhibition, % at 6.36 µM; 330,000 compounds, 0.41% hits; AID 485272;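 active = percent inhibition above a cutoff equal to the mean of all tested compounds plus 3 SD, cut at about 15% in these data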
TDP2 absorb: TDP2 (human) inhibition, absorbance primary screen; recombinant TDP2, T5PNP hydrolysis, p-nitrophenol absorbance 415 nm; inhibition, % at 12.8 µM; 370,000 compounds, 0.34% hits; AID 720702;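 active = inhibition above the mean of all tested compounds plus 3 SD, set per campaign, cut at about 25% in these data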
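System – recombinant human TDP2 · Quantity – TDP2 enzyme at 120 nM final · Doses – single concentration, 12.8 µM nominal, with 1% DMSO · Incubation – 2 h at 37 °C · Measured by – epi absorbance of p-nitrophenol freed from T5PNP by hydrolysis · Read-out – % inhibition relative to enzyme-containing and enzyme-free wells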
GSTO1 counter: counter-screen for RBBP9 inhibitors: inhibitors of human GSTO1. AID 1974. inhibition, % at 5.96 µM. recombinant GSTO1, activity-based probe fluorescence polarization. 300,000 compounds, 1.1% hits;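 active = inhibition above the campaign mean inhibition plus 3 SD, cut at about 35% in these data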
GSTO1 confirm: GSTO1 (human) inhibition, confirmation; shares compounds with GSTO1 counter; recombinant GSTO1, probe fluorescence polarization; inhibition, % at 5.96 µM; 2,400 compounds, 54% hits; AID 2176;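 active = inhibition above the primary screen's cutoff, its mean inhibition plus 3 SD, cut at about 35% in these data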;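 note: loss of polarization as inhibitors block binding of rhodamine sulfonate ester activity probe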
PAD4 FP conf: confirmation of human PAD4 inhibitors. recombinant PAD4, RCA probe fluorescence polarization. 1,200 compounds, 28% hits. shares compounds with PAD4 inh. inhibition, % at 6.36 µM. AID 488796;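 active = mean inhibition across replicates above the hit cutoff set by the earlier primary screen, cut at about 15% in these data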;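 note: inhibitors block active-site labeling by the probe so polarization falls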
PRMT1 inh conf: confirmation of human PRMT1 inhibitors. recombinant His-PRMT1, activity-based probe fluorescence polarization. inhibition, % at 2.79 µM. shares compounds with PRMT1 FP inh. 3,300 compounds, 42% hits;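 active = mean inhibition across replicates above the hit cutoff derived for the earlier primary screen, cut at about 22% in these data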
TDP2 inh conf: confirmation of human TDP2 inhibitors; shares compounds with TDP2 absorb; inhibition, % at 12.8 µM; 1,100 compounds, 22% hits; recombinant human TDP2, absorbance read-out; AID 743263; in the data active = inhibition above about 25%
A number is an active result; . = inactive; / = no result shown. Most compounds without a hit are left out; they make up all but 2.5% or so of the library.

SMILES | eLon inh | PRMT1 FP inh | PAD4 inh | TDP2 absorb | GSTO1 counter | GSTO1 confirm | PAD4 FP conf | TDP2 inh conf | others
COC(=O)CCC(=O)OC1(C)C(=O)C=C2C=C(C3CC3)N(C3CC3)C=C2C1=O (stereo unspecified) | . | . | 25.4 | 37.9 | 51.8 | . | . | .
COc1ccc2nc3ccccc3nc2c1N | . | . | 24.7 | 39.0 | 59.8 | . | . | .
O=C1C(N2CCOCC2)=C(n2nnc3ccccc32)C(=O)c2ccccc21 | . | . | 22.8 | 50.3 | 76.5 | 83.6 | 15.3 | 63.6
CN(C1=C(N2CCCCC2)C(=O)c2ccccc2C1=O)c1ccccc1 | . | . | 16.5 | 35.0 | 50.2 | . | / | .
O=C1C(Nc2cccc(O)c2)=C(N2CCCCC2)C(=O)c2ccccc21 | . | . | 18.4 | 50.7 | 79.4 | 63.0 | . | 51.6
O=C(CC1CCCC1)N1CCN(S(=O)(=O)c2c(F)cccc2F)CC1 | . | . | / | . | / | / | / | /
COc1cc(/C=C/c2[nH]c(=O)[nH]c(=O)c2[N+](=O)[O-])cc([N+](=O)[O-])c1O | . | . | . | 31.1 | 52.7 | 68.3 | / | .
Cc1cc(C)cc(C(=O)OCCN(C)C2CN(Cc3cn(Cc4cccc(F)c4)nn3)S(=O)(=O)C2)c1 (stereo unspecified) | / | . | / | . | / | / | / | /
CCOC(=O)CC[C@H]1CC[C@]2(CCCN(C(=O)c3ccco3)C2)O1 | / | . | / | . | / | / | / | /
CN(C)c1ccc(/C=N\NC(=O)c2cccc(S(=O)(=O)N(C)C)c2)cc1 | / | . | / | . | / | / | / | /
COc1ccc(/C=C2/C(=O)N(Cc3ccccc3)N=C2C)cc1 | . | . | . | 70.8 | 39.8 | . | / | .
Cc1ccccc1NC1=C/C(=N\S(=O)(=O)c2ccc(C(=O)O)cc2)c2ccccc2C1=O | . | . | 71.0 | 80.9 | 90.0 | 92.6 | 58.2 | 75.0
CC1=NN(Cc2ccccc2)C(=O)C1 | . | . | 70.9 | 57.8 | 57.1 | . | . | .
FC(F)(F)c1ccccc1Cc1c(C2CCCCC2)nc2c3ccccc3ccn12 | . | . | / | . | / | / | / | /
CN(C)c1ccc(N/C=C/C(=O)C(C)(C)C)cc1 | . | . | 18.1 | 54.6 | 82.7 | . | . | .
CC1=NN(c2ccccc2)C(=O)C1 | . | . | 44.9 | 66.5 | 71.8 | . | . | .
CCOC(=O)C1CCCN(C2=C(NS(=O)(=O)c3ccc(Br)cc3)C(=O)c3ccccc3C2=O)C1 (stereo unspecified) | . | . | . | 43.2 | 42.8 | . | / | .
CC(=NNC(=S)N1CCN(c2ccccn2)CC1)c1ccccn1 | . | . | / | . | / | / | / | /
S=c1[nH]c2ccc(Cl)cc2[nH]1 | . | . | . | . | . | / | / | /
O=[N+]([O-])c1cc([N+](=O)[O-])c2nonc2c1Nc1ccc(O)cc1 | . | . | 55.1 | 24.6 | 64.9 | 53.5 | . | .
CN1C=CC=C/C1=C1/N=C(c2ccccc2)OC1=O | . | . | . | . | . | / | / | /
Cc1ccc(NC2=C(N3CCCCC3)C(=O)c3ccccc3C2=O)cc1 | . | . | . | 55.8 | 65.2 | 45.5 | / | 61.0
c1coc(-c2nc(-c3ccco3)c(-c3ccco3)nc2-c2ccco2)c1 | 16.6 | 78.0 | 44.6 | 50.0 | 79.9 | 36.7 | / | . | PRMT1 inh conf=.
CCOC(=O)[C@]12CCCCC/C=C\1N(Cc1ccc(OC)cc1)C(=O)[C@H]2CC(=O)NCc1cccc(C(F)(F)F)c1 | / | . | / | . | / | / | / | /
COc1ccc(Cn2cc(CN3[C@@H](CC(C)C)COc4cccc(F)c4S3(=O)=O)nn2)cc1 | / | . | / | . | / | / | / | /
CCOC(=O)Cc1csc(SCn2nnc3ccccc3c2=O)n1 | . | . | . | . | . | / | / | /
CCCCCCCCN1C(=O)[C@@H](CC(=O)NCc2cccc(C(F)(F)F)c2)C[C@@]2(C(=O)OC)C1=C[C@H](C(C)C)O[C@@H]2C1CC1 | / | . | / | . | / | / | / | /
